In ChEMBL document CHEMBL1127780, “Synthesis of a photoaffinity taxol analogue and its use in labeling tubulin” (J Med Chem, 1994) one finds Incorporated, Amount incorporated (M (M of tubulin)-1) and Ratio data, which are given here for one compound.

Assay [1] has as its system Tubulin alpha chain (Bos taurus). As to the kind of experiment: The photoincorporation of [3H]AzB-taxol into alpha-subunit of tubulin was evaluated at initial ratio of 1.0.
For assay [2], the system named is Tubulin (Bos taurus). As to the kind of experiment: The photoincorporation of [3H]AzB-taxol into tubulin was evaluated from tubulin in 8M urea.
Assay [3] in a line: The ratio of AzT-taxol/tubulin noncovalently bound after irradiation at initial ratio of 0.5. The conditions noted are these: in the assay text read “before irradiation” for “after irradiation”. Put shortly: (§1)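 Noncovalent binding without irradiation: 5 μM tubulin with varied [3H]AzB-taxol, 20 min at 37 °C. Centrifuged at 40000g; pellets washed with buffer, recentrifuged and dissolved in 0.1 M NaOH. Bound mol/mol from protein and radioactivity.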

In assay [4] the test system is Tubulin (Bos taurus). As to the kind of experiment: The inhibition of photoincorporation of AzB-taxol into tubulin was evaluated in the presence of 7.5 uM of taxol; Complete inhibition.
The test system of assay [5] is Tubulin (Bos taurus). Put plainly: The photoincorporation of [3H]AzB-taxol into tubulin was evaluated by incubation in dark.
In assay [6] the test system is Tubulin (Bos taurus). Put plainly: The photoincorporation of [3H]AzB-taxol into tubulin was evaluated from polymerized tubulin.
For assay [7], the target named is Tubulin beta chain (Sus scrofa) (UniProt P02554). Put plainly: The photoincorporation of [3H]-AzB-taxol into beta-subunit of tubulin was evaluated at initial ratio of 1.0.
Assay [8] is described as follows: The ratio of AzT-taxol/tubulin covalently bound after irradiation at initial ratio of 1.0. Put shortly: (§2)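 Tubulin (5 μM) with [3H]AzB-taxol at varied initial ratios, 20 min at 37 °C in Pipes/EGTA/MgSO4/DTT/GTP buffer pH 6.9, then irradiated 20 min at 300 nm. Centrifuged at 40000g, 10 min, 37 °C. Pellet washed repeatedly with 50% ethanol, dissolved in 0.1 M NaOH. Covalent mol/mol from radioactivity and protein.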

The nature of assay [9]: The ratio of […]/tubulin noncovalently bound […] at initial ratio of 1.0. The essentials:
as §1

The nature of assay [10]: The ratio of AzT-taxol/tubulin noncovalently bound […] at initial ratio of 2.0. The essentials: as §1
For assay [11], the system named is Tubulin (Bos taurus). Put plainly: The photoincorporation of [3H]AzB-taxol into tubulin was evaluated from unpolymerized tubulin on ice.
Assay [12] in a line: The ratio of AzT-taxol/tubulin covalently bound after irradiation at initial ratio of 2.0. Put shortly: as §2
In assay [13] the test system is Tubulin (Bos taurus). As to the kind of experiment: The photoincorporation of [3H]AzB-taxol into tubulin was evaluated by preirradiation of the compound.
The test system of assay [14] is Tubulin (Bos taurus). Put plainly: The incorporation of [3H]AzB-taxol into tubulin was evaluated after irradiation with 350 nM lamp.
Assay [15] deals with Tubulin (Bos taurus). Put plainly: The incorporation of [3H]AzB-taxol into tubulin was evaluated after irradiation with 300 nM lamp.
Assay [16] is described as follows: The ratio of AzT-taxol/tubulin covalently bound after irradiation at initial ratio of 0.5. The essentials:
as §2

A short description of assay [17]: The ratio of […]/tubulin noncovalently bound […] at initial ratio of 4.0. Put shortly:
as §1

The nature of assay [18]: The ratio of AzT-taxol/tubulin covalently bound after irradiation at initial ratio of 4.0. The essentials:
as §2

Assay [19] addresses Tubulin beta chain (Sus scrofa) (UniProt P02554). Put plainly: The photoincorporation of [3H]AzB-taxol into beta-subunit of tubulin was evaluated at initial ratio of 0.5.
The nature of assay [20]: The ratio of AzT-taxol/tubulin noncovalently bound […] at initial ratio of 3.0. The essentials: as §1
Assay [21] can be described thus: The ratio of AzT-taxol/tubulin covalently bound after irradiation at initial ratio of 3.0. Put shortly: as §2
The test system of assay [22] is Tubulin (Bos taurus). Put plainly: The incorporation of [3H]AzB-taxol into tubulin was evaluated after irradiation with 254 nM lamp.
The target in assay [23] is Tubulin alpha chain (Sus scrofa) (UniProt P02550). As to the kind of experiment: The photoincorporation of [3H]AzB-taxol into alpha-subunit of tubulin was evaluated at initial ratio of 0.5. The essentials: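 Tubulin (5 μM) with [3H]AzB-taxol at the stated initial ratio, 20 min at 37 °C, then irradiated 20 min at 300 nm. Ethanol-washed precipitate run on SDS-PAGE (7.5% running gel, 3% stacking gel) and stained with Coomassie. α- and β-bands excised, dissolved in 30% H2O2 at 65 °C and counted; results are % of incorporation per subunit, n = 2–3 experiments.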

Values joined by “and” are separate entries in the source; they are usually repeats but may differ in a detail not shown here. Identical values can stand only once.

Sequence of Tubulin beta chain (Sus scrofa) (P02554 whole entry, looked up): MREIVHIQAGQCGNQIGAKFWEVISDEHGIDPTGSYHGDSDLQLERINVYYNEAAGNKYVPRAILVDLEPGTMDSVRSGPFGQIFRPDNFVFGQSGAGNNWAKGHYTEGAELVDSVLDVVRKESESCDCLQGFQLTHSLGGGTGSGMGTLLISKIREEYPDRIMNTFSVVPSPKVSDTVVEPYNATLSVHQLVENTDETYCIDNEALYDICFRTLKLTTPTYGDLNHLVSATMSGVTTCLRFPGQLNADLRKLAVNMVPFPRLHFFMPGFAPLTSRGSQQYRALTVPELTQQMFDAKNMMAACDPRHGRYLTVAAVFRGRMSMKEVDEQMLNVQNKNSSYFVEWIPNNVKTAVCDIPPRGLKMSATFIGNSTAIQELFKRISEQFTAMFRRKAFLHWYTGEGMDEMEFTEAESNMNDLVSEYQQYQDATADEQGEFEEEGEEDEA
Sequence of Tubulin alpha chain (Sus scrofa) (P02550 whole entry, looked up): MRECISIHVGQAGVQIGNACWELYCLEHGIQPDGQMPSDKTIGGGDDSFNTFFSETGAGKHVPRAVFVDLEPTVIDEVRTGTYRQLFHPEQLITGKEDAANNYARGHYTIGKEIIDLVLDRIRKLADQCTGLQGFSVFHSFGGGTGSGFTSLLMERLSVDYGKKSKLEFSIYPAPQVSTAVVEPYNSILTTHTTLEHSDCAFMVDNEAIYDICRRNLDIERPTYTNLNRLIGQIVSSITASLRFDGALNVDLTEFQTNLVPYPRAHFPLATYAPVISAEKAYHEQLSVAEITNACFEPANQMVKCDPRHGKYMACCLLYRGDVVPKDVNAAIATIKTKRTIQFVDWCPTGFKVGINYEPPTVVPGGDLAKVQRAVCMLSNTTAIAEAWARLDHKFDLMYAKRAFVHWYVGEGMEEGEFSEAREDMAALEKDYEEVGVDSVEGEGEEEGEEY

For the compound `CC(=O)O[C@H]1C(=O)[C@@]2(C)C([C@H](OC(=O)c3ccccc3)[C@]3(O)C[C@H](OC(=O)[C@H](O)C(NC(=O)c4ccc(N=[N+]=[N-])cc4)c4ccccc4)C(C)=C1C3(C)C)[C@]1(OC(C)=O)CO[C@@H]1C[C@@H]2O` (stereo partly drawn), the Incorporated in assay [1] is 14%; in assay [4], “Complete inhibition”; in assay [7], 86%; in [19] it was 80% and 81%; in [23], 20% and 19%. The Amount incorporated (M (M of tubulin)-1) in assay [2] is 0.015; in assay [5], 0.008; in [6] it was 0.15; in assay [11], 0.03; in assay [13], 0.016; in assay [14], 0.025. For the same compound, the Amount incorporated (M (M of tubulin)-1) in assay [15] was determined as 0.12; in assay [22] it was 0.13. In addition, the Ratio turned out to be 0.5 in assay [3]; 0.17 in assay [8]; 0.85 in [9]; 1.22 in assay [10]; 0.23 in assay [12]; 0.13 in assay [16]. In addition, the Ratio in [17] amounted to 1.19; in [18], 0.24; in assay [20] it was 1.2; in assay [21], 0.23.
